Compounds with a hit are over-represented: about 3.9% of the library has one in this group of screens.
CRFR2-BP ag – agonists of human CRF-binding protein/CRF-R2 receptor complex; HEK293 CRF-R2/CRF-BP, calcium dye fluorescence (FLIPR); percent of saturating CRF peptide response; activation, % at 13.2 µM; hit rate 0.46% among 350,000; AID 588473;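 active means activation of at least 50%, plus an integration ratio under a set limit after plate pattern correction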
TAAR1 ag – human TAAR1 agonism. Q96RJ0. CHO RD-HGA16 TAAR1, Fluo-8 calcium fluorescence; vehicle wells 0%, saturating PEA agonist 100%. activation, % at 3 µM. hit rate 0.99% among 360,000;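 active means activation above the mean activation of all test compounds in the run plus 3 SD, cut at about 38% in these data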
Target sequence (Q96RJ0 whole entry, looked up): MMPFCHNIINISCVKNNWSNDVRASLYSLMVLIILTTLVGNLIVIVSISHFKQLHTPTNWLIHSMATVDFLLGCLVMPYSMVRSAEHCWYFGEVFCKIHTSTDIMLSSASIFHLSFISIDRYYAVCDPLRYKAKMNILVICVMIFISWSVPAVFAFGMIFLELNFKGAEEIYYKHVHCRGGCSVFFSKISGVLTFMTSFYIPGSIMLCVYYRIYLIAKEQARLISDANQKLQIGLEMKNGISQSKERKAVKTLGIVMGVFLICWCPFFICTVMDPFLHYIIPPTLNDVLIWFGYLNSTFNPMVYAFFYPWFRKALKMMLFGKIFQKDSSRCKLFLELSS
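Signal – calcium-sensitive Fluo-8 signal, excitation 470-495, emission 515-575 nm · System – RD-HGA16 (CHO) cells co-expressing Gα16 and hTAAR1 · Incubation – 17-24 h seeding, 75 min 37 °C dye, 30 min RT · Compound dosing – 3 µM single concentration · Repeats – no replicates (n 1)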
CRFBP-R2 block – blocks CRF-induced signaling of the CRF-BP/CRF-R2 complex. inhibition, % at 11.8 µM. hit rate 0.59% among 350,000. HEK293 CRF-R2/CRF-BP, CRF-induced calcium fluorescence;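 active means inhibition of the ligand-induced calcium signal above about 50% at the single tested concentration, limit read from the data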
TAAR1 antag – antagonists of human TAAR1 | inhibition, % at 3 µM | Q96RJ0 | CHO RD-HGA16 TAAR1, Fluo-8 calcium fluorescence, antagonist | hit rate 1.5% among 360,000;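 active means inhibition above a per-plate cutoff, the mean inhibition of test compounds on that plate plus 3 SD, cut at about 49% in these data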
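System: RD-HGA16 CHO cells with stable hTAAR1 and Gα16 | Probe or stimulus: EC80 β-phenethylamine stimulus | Dosing: 3 µM, single point | Times: Dye loading 75 min at 37 °C, then 30 min room temperature | Measured by: Fluo-8 calcium-sensitive fluorescence | Read-out basis: % inhibition of agonist calcium response | Replicates: n of 1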
TMEM16A inh – mouse TMEM16A channel inhibition, primary screen; Q8BHY3; AID 588511; normalized B-score (activity score, 25-100; higher = stronger inhibition) at 10 µM; hit rate 1.2% among 310,000; HEK293 TMEM16A/YFP iodide influx fluorescence, ionomycin;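 active means ratio plate-corrected score three or more library SD toward inhibition, starting fluorescence score within five deviations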;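 further: score derived from kinetic fluorescence span divided by baseline fluorescence per well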
TMEM16A act – activators or potentiators of mouse TMEM16A chloride channel | HEK293 TMEM16A/YFP-H148Q/I152L, iodide quench fluorescence; stronger effect = lower value | B-score at 10 µM | hit rate 0.3% among 340,000 | Q8BHY3 | AID 623877;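 active means fluorescence-ratio B-score plate-corrected deviation score at least 3 library SD below zero, with starting fluorescence score within 5 deviations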;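 further: channel opened by trigger with iodide after compound preincubation; score built on the fluorescence ratio of max minus min over baseline; more negative score means more quench and so TMEM16A activation or potentiation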
TMEM16A reconf – re-confirmation of mouse TMEM16A chloride channel inhibitors; shares compounds with TMEM16A inh; HEK293 TMEM16A/YFP-H148Q, iodide quench fluorescence; ionomycin added to raise cell calcium; inhibition, % at 10 µM; hit rate 39% among 2,300;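 active means mean duplicate percent inhibition, scaled so buffer wells are 0 and the reference blocker 100, over three buffer SD above buffer mean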
HEK293 Ca mobil – counter-screen for TMEM16A inhibitors: effect on calcium mobilization; shares compounds with TMEM16A inh; TMEM16A/YFP HEK293, Fluo4 calcium mobilization; calcium response (% of ionomycin), % at 10 µM; hit rate 2% among 2,300; AID 652231;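 active means duplicate-averaged calcium signal over 20% of the ionomycin maximum, relative to buffer baseline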;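 further: each well's signal is peak minus trough fluorescence divided by its pre-addition baseline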
YFP-HEK293 quench – acts in parental YFP-HEK293 cells lacking TMEM16A, counter-screen; shares compounds with TMEM16A inh; iodide YFP quench, ionomycin; YFP ratio F(max-min)/F0 at 10 µM; 2,300 tested, under 10 active;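 active means yellow fluorescent protein signal ratio exceeding the buffer control mean by over 5 SD of those controls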;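 further: ratio is mean of duplicate wells from kinetic YFP trace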
ClC-1 inh – rat ClC-1 inhibition, TMEM16A specificity screen; shares compounds with TMEM16A inh; CHO ClC-1-YFP, iodide influx fluorescence quench; iodide control reads 0, buffer control 100; ratio percent, % at 10 µM; 2,300 tested, under 10 active;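 active means duplicate-mean ratio percent above the mean of iodide-only control wells, which defines zero, plus 5 of their SD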;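 further: higher percent means stronger block of ClC-1 iodide influx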
Each line names hits and unclear results; the compound was inactive in the other large screens (follow-up assays come after a bar, where shown).

CCN(CC(=O)Nc1ccccc1C(F)(F)F)C(=O)c1ccc2c(=O)n3c(nc2c1)CCC3	none (no result: TMEM16A inh)
CC1CCCN(C(=O)Cc2cn(Cc3cccc(Cl)c3)c3ccccc23)C1 (stereo not given)	TMEM16A inh 100 | TMEM16A reconf 24% | HEK293 Ca mobil inactive | YFP-HEK293 quench inactive | ClC-1 inh inactive
CC(=O)n1cc([C@@H]2C=C(C(=O)N3CCOCC3)O[C@H](OCc3ccc(CO)cc3)C2)c2ccccc21	none
CCN1/C(=C/c2ccc3cc(C)ccc3[n+]2CC)Sc2ccc3sccc3c21	none (no result: TAAR1 ag, TAAR1 antag)
CCOC(=O)C1CCN(S(=O)(=O)C(F)(F)c2nc3ccccc3s2)CC1	TMEM16A inh 100 | TMEM16A reconf 30% | HEK293 Ca mobil inactive | YFP-HEK293 quench inactive | ClC-1 inh inactive
O=C(CSc1nc2ccccc2o1)Nc1ccccc1N1CCCCCC1	TMEM16A inh 25 | TMEM16A reconf inactive | HEK293 Ca mobil inactive | YFP-HEK293 quench inactive | ClC-1 inh inactive
CCc1ccc(C(=O)OCC(=O)c2c(N)n(CC(C)C)c(=O)n(C)c2=O)cc1	TMEM16A inh 25 | TMEM16A reconf inactive | HEK293 Ca mobil inactive | YFP-HEK293 quench inactive | ClC-1 inh inactive
Cc1ccc(S(=O)(=O)Nc2nc3ccccc3nc2NCC2CCCO2)cc1 (stereo not given)	none
COc1ccc(NC(=O)CCOc2ccccc2C)cc1S(=O)(=O)N1CCCCC1	TMEM16A inh 25 | TMEM16A reconf inactive | HEK293 Ca mobil inactive | YFP-HEK293 quench inactive | ClC-1 inh inactive
Cc1cc(C)n(-c2nc(NC(C)(C)C)nc(NC(C)(C)C)n2)n1	none
COc1ccc(CNC(=O)CCc2c[nH]c3ccccc23)cc1	TMEM16A inh 100 | TMEM16A reconf inactive | HEK293 Ca mobil inactive | YFP-HEK293 quench inactive | ClC-1 inh inactive
CCOC(OCC)P(=O)(c1ccccc1)c1ccccc1	none | TMEM16A reconf inactive | HEK293 Ca mobil inactive | YFP-HEK293 quench inactive | ClC-1 inh inactive
N#C/C(=C\c1ccc(O)c([N+](=O)[O-])c1)c1nc2ccccc2s1	none (no result: TMEM16A inh)
CCCCN1C(=O)C(CC(=O)NCCN2CCOCC2)CC(C(=O)N2CCCCCC2)=C1C (stereo not given)	none (no result: CRFR2-BP ag, CRFBP-R2 block, TMEM16A inh, TMEM16A act)
Cc1cc(Cl)ccc1OCC(=O)NCc1ccncc1	none
Cc1cccc(S(=O)(=O)C(C#N)c2nc3ccccc3nc2N2CC(C)OC(C)C2)c1 (stereo not given)	TMEM16A inh 25 | TMEM16A reconf 18% | HEK293 Ca mobil inactive | YFP-HEK293 quench inactive | ClC-1 inh inactive
COc1ccc(S(=O)(=O)C(C#N)c2nc3ccccc3nc2N2CCCC(C)C2)cc1 (stereo not given)	TMEM16A inh 100 | TMEM16A reconf 56% | HEK293 Ca mobil inactive | YFP-HEK293 quench inactive | ClC-1 inh inactive
O=C(CCc1nc2ccccc2c(=O)[nH]1)NCCN1C(=O)S/C(=C\c2ccc(Cl)cc2Cl)C1=O	TMEM16A inh 25 | TMEM16A reconf inactive | HEK293 Ca mobil inactive | YFP-HEK293 quench inactive | ClC-1 inh inactive
COc1cc(/C=N/Nc2nc(N3CCCC3)nc(N3CCCC3)n2)ccc1OCc1ccccc1F	none
CC(NC(=O)c1cccs1)C(S)c1ccccc1 (stereo not given)	none
NC(=O)C1CCN(C2=C(Cl)C(=O)c3ccccc3C2=O)CC1	TMEM16A inh 100 | TMEM16A reconf 28% | HEK293 Ca mobil inactive | YFP-HEK293 quench inactive | ClC-1 inh inactive
O=S(=O)(NC1CC(NS(=O)(=O)OCC(Cl)(Cl)Cl)C2CCCCC12)OCC(Cl)(Cl)Cl (stereo not given)	TMEM16A inh 25 (no result: TAAR1 ag, TAAR1 antag) | TMEM16A reconf inactive | HEK293 Ca mobil inactive | YFP-HEK293 quench inactive | ClC-1 inh inactive
